Assay outcomes: PubChem BioAssay, several laboratories
Hits are enriched below; roughly 1.9% of the tested compounds scored in any of these assays.
SENP1 inh – inhibitors of human SENP1 SUMO protease catalytic domain | AID 624204 | Q9P0U3 | recombinant SENP1 catalytic domain, CyPet-SUMO1-YPet FRET cleavage | inhibition, % at 10 µM | actives 0.21% (n = 360,000);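 active = inhibition at least 30% at 10 µM, raw YFP signal under a set limit, fluorescence ratio 0.5 to 1.5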
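Test system: hSENP1 catalytic domain, recombinant; Amount: 20 pM final SENP1 enzyme; Medium: Tris pH 8 buffer plus EDTA, NaCl, BME, BSA, NP40, catalase; Schedule: 50 min enzyme reaction, room temperature, light-protected; Technique: FRET fluorescence in CFP and YFP emission channels; Controls: no-enzyme wells low, DMSO-plus-enzyme wells high control.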
FAS TE block – FAS thioesterase (human) inhibition; P49327; recombinant FAS-TE, OMFH fluorogenic substrate, fluorescence endpoint; inhibition, % at 15 µM; actives 0.67% (n = 360,000); AID 602261;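 active = compounds whose normalised, plate-corrected inhibition of enzyme fluorescence in the single-dose primary screen is 50% or more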
ADAM10 inh – inhibitors of human ADAM10; O14672; recombinant ADAM10, EDANS/DABCYL FRET peptide cleavage, 3 h; inhibition, % at 7 µM; actives 0.62% (n = 370,000); AID 720582;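 active = inhibition above a per-campaign cutoff equal to the mean of compounds falling between control-based bounds plus 3 SD, cut at about 20% in these data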
ADAM17 inh – inhibits human ADAM17; P78536; AID 720648; inhibition, % at 6.95 µM; actives 0.83% (n = 370,000); recombinant ADAM17, EDANS/DABCYL FRET peptide cleavage;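 active = inhibition above the mean of compounds lying between control limits plus 3 SD, set per campaign, cut at about 8.5% in these data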
ADAM10 counter – inhibits human ADAM10 in ADAM17 exosite counter-screen; recombinant ADAM10, EDANS/DABCYL FRET peptide cleavage, 3 h; actives 47% (n = 2,900); inhibition, % at 6.95 µM; AID 743256; shares compounds with ADAM17 inh;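 active = mean inhibition over the triplicate runs exceeds the activity threshold set in the earlier primary screen, cut at about 20% in these data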
ADAM17 confirm – confirmation of inhibitors of human ADAM17. shares compounds with ADAM17 inh. recombinant ADAM17, EDANS/DABCYL QFRET peptide cleavage. inhibition, % at 6.95 µM. actives 65% (n = 2,900). AID 743257;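 active = mean inhibition across replicates above the hit cutoff set in the primary screen, cut at about 8.5% in these data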
Of the large screens only hits and unclear results are named; the others gave an inactive call (follow-up assays come after a bar, where shown).

C=CC[C@@H](CC(=O)NCCO)C(=O)N[C@H](COC(=O)[C@@H](CC=C)Cc1ccc(F)cc1)Cc1c[nH]c2ccccc12	none
COc1ccc(C)cc1NC(=O)CSc1nnc(COc2ccc(Cl)cc2)n1Cc1ccco1	ADAM17 inh 11 | ADAM10 counter 32 | ADAM17 confirm 18
COc1cc(-c2nc(-c3ccccc3)c(-c3ccc(F)cc3)[nH]2)cc2c1OCO2	none
Cc1cc(C)c2c(=O)[nH][nH]c2n1	ADAM17 inh 12 | ADAM10 counter inactive | ADAM17 confirm inactive
OC(c1ccc2ccccc2c1)c1ncc(-c2ccc(C(F)(F)F)cc2)[nH]1 (configuration not stated)	ADAM17 inh 10 | ADAM10 counter 42 | ADAM17 confirm 23
CC(=O)OCC(=O)[C@@]12OC3(CCCC3)O[C@@H]1C[C@H]1[C@@H]3CCC4=CC(=O)C=C[C@]4(C)[C@@]3(F)[C@@H](O)C[C@@]12C	ADAM17 inh 8.7 | ADAM10 counter inactive | ADAM17 confirm inactive
Cc1cc(Nc2ccc(Cl)cc2)n(-c2ccccc2)n1	none
O=C(OCc1cn(Cc2cccc(F)c2)nn1)N1CCCCC1	none (no result: SENP1 inh, FAS TE block)
O=C(NNC(=O)C1CCC1)c1ccccc1F	ADAM17 inh 9.9 | ADAM10 counter inactive | ADAM17 confirm inactive
CCN1C(=O)N[C@@H](CCc2ccccc2)[C@@H](C(=O)OC)[C@H]1C	ADAM17 inh 9.8 | ADAM10 counter inactive | ADAM17 confirm inactive
CCc1ccc(C(O)c2ncc(-c3cccc(C(F)(F)F)c3)[nH]2)cc1 (configuration not stated)	ADAM17 inh 11 | ADAM10 counter 21 | ADAM17 confirm 11
CN1CC(c2ccccc2)C2(SC(=S)N(Cc3ccco3)C2=O)C12C(=O)Nc1ccccc12 (configuration not stated)	ADAM10 inh 26, ADAM17 inh 10 | ADAM10 counter 37 | ADAM17 confirm 24
COc1c(OC(C)=O)ccc(/C=C/c2ccc3cccc(OCc4ccccc4)c3n2)c1[N+](=O)[O-]	ADAM17 inh 9.7 | ADAM10 counter inactive | ADAM17 confirm 9.2
O=C(NCCOc1ccccc1)c1cccc2c1C(=O)c1ccc(Cl)cc1S2(=O)=O	none
CCOc1cc(CNCCO)cc(Br)c1OCc1ccc(Cl)cc1	ADAM17 inh 12 | ADAM10 counter inactive | ADAM17 confirm inactive
O=C(Nc1ccc(S(=O)(=O)C(F)F)cc1)c1cccc(S(=O)(=O)N2CCOCC2)c1	ADAM17 inh 12 | ADAM10 counter inactive | ADAM17 confirm 9.0
CCc1ccc(NC(=O)CN(c2ccc3c(c2)OCO3)S(=O)(=O)c2c(C)noc2C)cc1	none
CC(C)OC(=O)/C(C#N)=C/c1cn(Cc2ccccc2)c2ccccc12	none
O=C1[C@@H]2[C@H](C(=O)N1C[C@@H](COCc1ccccc1)Oc1cccc3c1S(=O)(=O)N(CCc1ccc(F)cc1)C[C@H](COCc1ccccc1)O3)[C@@H]1C=C[C@H]2C1	none (no result: SENP1 inh, FAS TE block)
CCOC(=O)Cn1cc(CN2CCS(=O)(=O)N(Cc3ccc(C)cc3)C(C(=O)OC)C2)nn1 (configuration not stated)	none (no result: SENP1 inh, FAS TE block)
COc1ccc(CCN2C(=S)N(C)C(=O)C2CC(=O)Nc2ccc(OC)cc2)cc1 (configuration not stated)	none
CC1CCN(S(=O)(=O)c2ccc3c(c2)c(=O)c(C(=O)N2CCOCC2)cn3C)CC1	none
O=C1C(NC(=O)N2c3ccccc3C=Cc3ccccc32)CCCCN1Cc1cccc(C(F)(F)F)c1 (configuration not stated)	none (no result: SENP1 inh, FAS TE block)
COc1ccc(C2CC(c3ccccc3)=NN2C(=O)COC(=O)c2cccnc2)cc1 (configuration not stated)	none
COC(=O)[C@H]1C[C@@]2(C)c3ccccc3N(C(=O)OC(C)(C)C)[C@H]2N1C(=O)OC(C)(C)C	none (no result: SENP1 inh, FAS TE block)
CC(C)(C)c1cccc(N/C(=C\C(=O)c2ccccc2)c2ccccc2)c1	none (no result: SENP1 inh, FAS TE block)
Nc1[nH]c(C(=O)c2ccc(Cl)cc2)c(-c2ccc(Br)cc2)c1C(=O)c1c[nH]c2ccc(F)cc12	none (no result: SENP1 inh, FAS TE block)
COc1ccccc1N=Nc1nc(-c2ccccc2)c(-c2ccccc2)[nH]1	ADAM17 inh 12.2 | ADAM10 counter inactive | ADAM17 confirm 10.5
CCCc1ccc(C(O)c2ncc(-c3ccccc3F)[nH]2)cc1 (configuration not stated)	ADAM17 inh 9.2 | ADAM10 counter inactive | ADAM17 confirm inactive
C=C(C)C(=O)Nc1cccc(C2=NOC3(C2)C[C@H](C(N)=O)N(C(=O)/C=C/C)C3)c1 (some centres not stated)	ADAM17 inh 9.9 | ADAM10 counter inactive | ADAM17 confirm inactive
COc1ccc(S[C@]2(C(=O)N3CCOCC3)CC(=O)N(C(=O)C3CC3)[C@@H]2c2ccc(OC)cc2)cc1	none (no result: SENP1 inh, FAS TE block)
O=C1NC[C@H](Cc2ccccc2)N(C[C@H]2CCCN2C[C@H](Cc2ccccc2)N2C[C@H](Cc3ccccc3)N(CC3CCCCC3)C(=O)C2=O)C1=O	ADAM17 inh 9.0 | ADAM10 counter 20 | ADAM17 confirm 9.3
Cc1ccc(-n2cnc3c(sc4nc(N5CCOCC5)c5c(c43)CCCC5)c2=O)cc1	none
COc1ccc(C)cc1NC(=O)CSc1nnc(CC(=O)Nc2ccccc2C)n1C	ADAM17 inh 8.7 | ADAM10 counter inactive | ADAM17 confirm inactive
CCc1c(-c2ccc(Cl)cc2)ncn1Cc1cccc(-c2ccccc2)c1	ADAM17 inh 12 (no result: FAS TE block) | ADAM10 counter inactive | ADAM17 confirm inactive
COC(=O)[C@H](CC(C)C)N(CCCc1cn(Cc2ccccc2)nn1)S(=O)(=O)c1ccccc1Br	ADAM17 inh 13 (no result: SENP1 inh, FAS TE block) | ADAM10 counter 36 | ADAM17 confirm 15
CN1CC=C(c2ccccc2)N(c2ccc(Br)cc2)C1=O	none (no result: SENP1 inh, FAS TE block)
COc1ccc(C(=O)N/C(=C\c2cccc([N+](=O)[O-])c2)C(=O)Nc2cccc(C(=O)O)c2)cc1	none
CC(C)c1cc(C(C)C)c(S(=O)(=O)N2CCC(C(=O)NCc3cccs3)CC2)c(C(C)C)c1	none (no result: SENP1 inh, FAS TE block)
COc1ccc(OC)c(NC(=O)CCC(=O)Nc2nnc(C(C)C)s2)c1	ADAM17 inh 12 | ADAM10 counter inactive | ADAM17 confirm inactive
C#CCNC(=O)C[C@H]1C[C@@]2(C(=O)OC)C(=C[C@H](C(C)C)O[C@@H]2C2CC2)N(CCCCCCCC)C1=O	none (no result: SENP1 inh, FAS TE block)
CCOC(=O)[C@@]12CCC3=C1N(CCC3)C(=O)[C@H](CC(=O)NCc1ccc(OC)c(OC)c1)C2	none (no result: SENP1 inh, FAS TE block)
COc1ccc(CNC(=O)C/C(C)=N/NC(=O)Cc2ccc(OC)c(OC)c2)cc1	ADAM17 inh 9.9 | ADAM10 counter inactive | ADAM17 confirm inactive
